Screening data as filed in PubChem.
An excerpt weighted towards active compounds, which were near 2.9% of everything screened.
ERAP1 HTS inh: human ERAP1 aminopeptidase inhibitors, primary screen, biochemical, single point, plate reader; recombinant ERAP1, Leu-AMC fluorescence, 60 min; Endoplasmic reticulum aminopeptidase 1 (Homo sapiens), Q9NZ08; AID 652197, 2013; inhibition, % at 10.7 µM; 340,000 tested, 0.15% active;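 active = mean replicate inhibition of at least 30%, or all replicates individually reaching that 30% level; inactive = mean below 30% and not every replicate reaching it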;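 note: 0% = neutral control wells and 100% = L-leucinethiol positive control wells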
DENV2 CPE: inhibitors of DENV2 cytopathic effect, primary screen, cell-based, plate reader, single concentration; DENV2-infected cells, cytopathic effect rescue; CPE inhibition, % at 9.99 µM; 350,000 tested, 1.7% active; AID 651640, 2012; in the data active = CPE inhibition above about 20%, passing the limit was not always enough; inconclusive = no clear call, values can overlap the other calls; tested in BHK-21 cells;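 note: 0% = median of neutral control wells and 100% = median of positive control wells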
CAL PDZ FP-1: CAL PDZ peptide-binding inhibitors, primary screen, biochemical, fluorescence polarization, Cer-tagged CAL PDZ, HTS | inhibition, % at 20 µM | 330,000 tested, 0.02% active | AID 504414, 2011 | Golgi-associated PDZ and coiled-coil motif-containing protein (Homo sapiens), Q9HD26 | purified CAL PDZ, TMR-peptide fluorescence polarization, 1 h;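 active = highest replicate inhibition of at least 40%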;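 note: plate controls were DMSO neutral control wells for no effect and unlabeled competitor peptide control wells for full effect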
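material = purified tagged CAL PDZ domain construct (CerCALP) | compound dosing = 20 µM, one dose | times = 1 h at RT | measured by = fluorescence polarization from S- and P-plane intensities, G-factor corrected | read-out = inhibition from polarization loss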
CAL PDZ FP-2: untagged CAL PDZ binding inhibitors, primary screen, biochemical, fluorescence polarization, HTS. purified CAL PDZ, TMR-peptide fluorescence polarization, 1 h. inhibition, % at 24.9 µM. 300,000 tested, 0.92% active;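 active = mean inhibition of at least 30% with at least half of replicates also reaching 30%; inconclusive = no clear call, values can overlap the other calls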;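 note: 0% = DMSO neutral control and 100% = excess unlabeled competitor peptide PRC23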
SIRT5 inh: SIRT5 desuccinylase inhibitors, primary screen, biochemical, fluorescence imaging, single point, set 5; 330,000 tested, 1.1% active; inhibition, % at 15 µM; Purified SirT5, succinyl-peptide AMC, trypsin-coupled fluorescence; in the data active = inhibition above about 15%; inconclusive = no clear call, values can overlap the other calls
Target sequence (Q9NXA8 whole entry, looked up): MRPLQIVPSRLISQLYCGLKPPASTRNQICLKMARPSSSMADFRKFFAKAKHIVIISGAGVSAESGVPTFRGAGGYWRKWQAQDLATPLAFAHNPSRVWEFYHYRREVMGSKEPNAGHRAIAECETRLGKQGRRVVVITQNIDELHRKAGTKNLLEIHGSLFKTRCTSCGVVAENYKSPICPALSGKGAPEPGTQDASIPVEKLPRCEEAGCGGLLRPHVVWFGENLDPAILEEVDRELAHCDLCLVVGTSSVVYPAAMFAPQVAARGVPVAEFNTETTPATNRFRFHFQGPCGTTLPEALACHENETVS
S100A4 MyoIIA: inhibitors of S100A4-myosin IIA peptide binding, primary screen, biochemical, fluorescence polarization, TAMRA-MyoIIA peptide; Protein S100-A4 (Homo sapiens), P26447; inhibition, % at 10.7 µM; 360,000 tested, 0.14% active;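 active = mean inhibition of at least 70% across replicates, with every replicate also reaching that level; inconclusive = mean inhibition reaches 70% but some replicates fall short; inactive = mean inhibition below 70%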
Target sequence (P26447 whole entry, looked up): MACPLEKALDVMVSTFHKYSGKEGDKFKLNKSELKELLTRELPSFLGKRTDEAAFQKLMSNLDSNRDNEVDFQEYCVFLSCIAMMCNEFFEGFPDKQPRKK
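assay system = human S100A4 monomer with TAMRA-labelled myosin IIA peptide | also added = labelled myosin peptide probe, 5 nM | incubation = 5 min between mix addition and reading | control set = DMSO and TFP controls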
* hit, by the source's call; ? = inconclusive; / = not tested or not shown.

SMILES | ERAP1 HTS inh | DENV2 CPE | CAL PDZ FP-1 | CAL PDZ FP-2 | SIRT5 inh | S100A4 MyoIIA
CCCC(=O)Nc1ccc2c(c1)OC[C@@H](C)N(Cc1ccccn1)C[C@H](C)[C@H](OC)CN(C)C2=O | 2 | -3 | / | / | -1 | 5
CC(=O)Nc1ccc(NC(=O)C(C)OC(=O)CC2CCCCC2)cc1 (stereo unspecified) | -3 | -4 | 0 | -4 | 4 | -5
CCOc1ccc(C=NNc2ccc(S(=O)(=O)Nc3ccccc3C(=O)O)cc2[N+](=O)[O-])cc1OC | / | / | 1 | -2 | / | /
CCCC#Cc1ccc2c(c1)O[C@@H](CN(C)C(=O)Nc1ccc(OC)cc1)[C@H](C)CN([C@@H](C)CO)S2(=O)=O | 1 | -5 | / | / | 10 | -1
CCC(=O)Nc1ccc2c(c1)C(=O)N(C)C[C@@H](OC)[C@@H](C)CN(C(C)=O)[C@H](C)CO2 | 0 | 16 | / | / | -7 | -3
COC1=C/C(=C/c2c(N)n3cc(C)sc3nc2=O)C=CC1=O | 1 | 1 | -2 | -2 | -1 | 38
COc1ccc(NC(=O)Nc2ccc3c(c2)CC(=O)N([C@@H](C)CO)C[C@@H](C)[C@H](CN(C)Cc2ccccc2)O3)cc1 | 0 | -5 | / | / | 6 | 96*
Cc1ccc2nc(SCC(=O)NC3CCCc4ccccc43)[nH]c2c1 (stereo unspecified) | / | / | -1 | 84* | / | /
COCCCNC(=O)C[C@@H]1C[C@@]2(C(=O)OC)CC(C)(C)CC=C2N(Cc2ccco2)C1=O | 1 | 21* | / | / | 0 | 0
CCCC#Cc1ccc([C@H]2[C@@H](CO)N3CCCCN(Cc4cncnc4)C[C@@H]23)cc1 | -2 | 14 | / | / | 0 | 4
COc1ccccc1CNC(=O)[C@@H](NC(=O)C1CCN(C(=O)[C@@H]2CCCN2C(=O)OC(C)(C)C)CC1)C(C)C | -4 | 61* | 0 | -5 | 1 | 0
COC(=O)c1ccc(N2NC(=O)/C(=C/c3ccc(-c4ccc(Cl)c(C(=O)O)c4)o3)C2=O)cc1 | -2 | -5 | / | -8 | 23* | 12
C[C@@H]1CN([C@@H](C)CO)C(=O)Cc2cc(NS(=O)(=O)c3ccc(F)cc3)ccc2O[C@H]1CN(C)C(=O)Nc1ccccc1 | 1 | / | / | / | 0 | -1
COc1ccc(-c2nn(CCC#N)cc2/C=N/O)cc1OC | -1 | 7 | 9 | 58* | 0 | -3
C=CCNC(=S)NNC(=O)c1ccc(C)c(Cl)c1 | -2 | -6 | -1 | 67* | -2 | 0
O=C(Nc1ccccc1)C1=C[C@H](C2CCCCC2)C[C@H](OCc2ccc(CO)cc2)O1 | 1 | -1 | 0 | 0 | 5 | 20
CCCCC1=CC2=C(c3ccco3)C(=O)C(C)(OC(=O)c3ccc(OC)cc3)C(=O)C2=CN1C1CC1 (stereo unspecified) | -2 | 53* | 0 | 0 | / | 3
CN(CC1COCCO1)C(=O)c1cc(COc2c(F)cccc2F)on1 (stereo unspecified) | -6 | -5 | -1 | 0 | -3 | 14
CCN1/C(=C/C=C/c2sc3ccccc3[n+]2CC)Sc2ccccc21 | / | / | -37 | -114 | / | /
CCC(=O)Nc1ccc2c(c1)C(=O)N(C)C[C@@H](OC)[C@H](C)CN(C(=O)c1cnccn1)[C@@H](C)CO2 | -2 | -2 | / | / | 0 | 4
C[C@@H]1CCCCO[C@@H](CN(C)CC2CC2)[C@H](C)CN([C@H](C)CO)C(=O)c2cc(NC(=O)CCCN(C)C)ccc2O1 | -4 | 43* | / | / | -1 | -2
CCN(CC(=O)Nc1c(F)cccc1F)C(=O)c1cccc(S(=O)(=O)NCc2ccccc2)c1 | 0 | 80* | -3 | -2 | -5 | 1
c1ccc(CCCNc2ncnc3nc[nH]c23)cc1 | -4 | 4 | -1 | -5 | 18* | 3
COCCNC(=O)C[C@@H]1CC[C@@H](NC(=O)NC2CCCCC2)[C@H](CO)O1 | 3 | 5 | / | / | -1 | 0
COCCn1c(SCC(=O)N2CCCC2)nc2c(c1=O)SCC2 | 2 | 11 | / | / | / | -2
SMILES | ERAP1 HTS inh | DENV2 CPE | CAL PDZ FP-1 | CAL PDZ FP-2 | SIRT5 inh | S100A4 MyoIIA
C[C@@H]1CN([C@@H](C)CO)C(=O)c2cc(NC(=O)c3ccncc3)ccc2O[C@H]1CN(C)Cc1ccc(Oc2ccccc2)cc1 | -1 | -5 | / | / | 16* | -10
C[C@@H]1CN([C@@H](C)CO)C(=O)c2cc(NC(=O)Cc3ccccc3)ccc2O[C@@H](C)CCCCO[C@H]1CN(C)Cc1ccccc1 | 0 | 10 | / | / | 0 | -11
O=C(CCc1ccccc1)NNC(=O)c1ccccc1Cl | 2 | -5 | -1 | -1 | 1 | -2
CN(C)C(=O)c1cccc(-c2ccc([C@H]3[C@H](CO)N4C(=O)CN(C(=O)C5CCCC5)C[C@@H]34)cc2)c1 | -2 | 0 | / | / | 2 | 16
O=C(C[C@H]1CC[C@H]2[C@@H](COC[C@@H](O)CN2S(=O)(=O)c2ccc(F)cc2)O1)NCC1CC1 | 0 | 15 | / | / | 2 | 17
CC(=O)c1ccc(NC(=S)N2CC(C)CC(C)C2)cc1 (stereo unspecified) | 0 | -3 | -2 | -4 | 16* | 5
CSC1=NS(=O)(=O)c2c(C)nn(C)c2S1 | 87* | 6 | 0 | / | 1 | -6
C[C@@H]1CN([C@H](C)CO)C(=O)c2cc(-c3ccccc3)cnc2O[C@H]1CN(C)C(=O)c1ccccc1F | / | -5 | / | / | -1 | -5
Cc1noc(C)c1NC(=O)N[C@H]1CC[C@H](CCNC(=O)C2CC2)O[C@H]1CO | 1 | 6 | / | / | 18* | -28
C[C@H]1CN([C@@H](C)CO)S(=O)(=O)c2ccc(C#CC(C)(C)O)cc2O[C@H]1CN(C)Cc1ccc(-c2ccccc2)cc1 | 0 | -19 | / | / | 23* | -1
CN(Cc1ccc(Br)cc1)C(=O)CCN1C(=O)c2cccc([N+](=O)[O-])c2C1=O | 0 | -3 | 1 | 71* | -3 | -1
CCCN(C)C[C@@H]1Oc2cc(C#CC3(O)CCCC3)ccc2S(=O)(=O)N([C@H](C)CO)C[C@@H]1C | 2 | 3 | / | / | 6.2* | -9
CCOC(=O)CCn1c(=S)n(CCC(=O)OCC)c2ccccc21 | -1 | -2 | 1 | 55* | 1 | 0
CCOCCCNC(=O)c1ccc(OC(C)=O)cc1 | / | / | -1 | 37* | / | /
COc1cccc(-c2ccc3c(c2)[C@@H]2[C@@H](CCN2S(=O)(=O)C2=NC(C)C=N2)[C@H](CO)N3C)c1 (stereo partly specified) | / | -21 | / | / | / | /
